The nature of series [1]: In vivo inhibition of Class 1 HDAC in C57BL/6J mouse brain assessed as increase in histone H3/H4 acetylation administered orally via gavage measured after 2 hrs by western blot analysis. Type of series: organism-based. The conditions noted are these: po, dose 10-100 mg/kg. In a few lines:
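Brain samples were taken 2 h after single oral gavage doses (10, 30, 100 mg/kg). Western blots probed H3, H4 and tubulin acetylation, each normalized to its own total-protein band. Comparison was against samples taken 5 min after a 10 mg/kg dose.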
(In general: A western blot detects proteins with antibodies after separation by electrophoresis.)

Series [2] can be described thus: In vivo inhibition of Class 1/2B HDAC in CBAxC57BL/6J mouse brain assessed as increase in global pan-acetylation at >=10 mg/kg, po bid for 14.5 days by dot blot technique. The series is classed as organism-based. The conditions noted are these: 348 h, time 14.5 day. In outline:
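R6/2 and wild-type littermate mice of both sexes were dosed orally b.i.d. for 14.5 days with 10, 30 or 100 mg/kg or vehicle (10% w/v hydroxypropyl-β-cyclodextrin in 50 mM citrate buffer). Half-brains were collected 2 h after the last dose. Dot blots measured global and H4K12 acetylation; Western blots measured H3, H4 and tubulin acetylation. Genotypes were pooled.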

Series [3] is described as follows: Metabolic stability of the compound in mouse blood. The series is classed as ADME, tissue-based.
Series [4] is described as follows: Volume of distribution in C57BL/6J mouse at 3.3 mg/kg, iv by LC-MS/MS analysis. The conditions noted are these: in vivo. The series is classed as ADME, organism-based. In outline:
(§1)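 Fed male C57Bl/6 mice dosed once intravenously at 3.3 mg/kg and by oral gavage at 11.5 mg/kg. Compound levels were quantified to derive PK parameters.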

A further series addresses Cytochrome P450 1A2 (Homo sapiens, UniProt P05177). The series is described as follows: Inhibition of CYP1A2 in human liver microsomes using phenacetin as substrate incubated for 30 mins by LC-MS/MS analysis. The series is classed as ADME. On the technique in general: Microsomes from liver hold many membrane-bound enzymes, among them those of drug oxidation.
Series [5] in a line: Toxicity in CBAxC57BL/6J mouse assessed as effect on touch escape at 10 to 100 mg/kg, po bid for 14.5 days. The conditions noted are these: in vivo, 348 h, dose 10-100 mg/kg, time 14.5 day. Type of series: organism-based. In outline:
(§2)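 R6/2 HD mice and wild-type littermates, male and female, were dosed orally b.i.d. at 10, 30 or 100 mg/kg or with vehicle for 14.5 days. Vehicle was 10% (w/v) hydroxypropyl-β-cyclodextrin in 50 mM citrate buffer. Body weight, body temperature, passive observations and active manipulation scores were recorded. Blood and brain were collected 2 h after the final dose.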

Series [6] is described as follows: Metabolic stability of the compound in human plasma. The series is classed as ADME, cell-free.
The target of series [7] is T1, Protein deacetylase HDAC6 (Homo sapiens, UniProt Q9UBN7).
T1 sequence (Q9UBN7 whole entry): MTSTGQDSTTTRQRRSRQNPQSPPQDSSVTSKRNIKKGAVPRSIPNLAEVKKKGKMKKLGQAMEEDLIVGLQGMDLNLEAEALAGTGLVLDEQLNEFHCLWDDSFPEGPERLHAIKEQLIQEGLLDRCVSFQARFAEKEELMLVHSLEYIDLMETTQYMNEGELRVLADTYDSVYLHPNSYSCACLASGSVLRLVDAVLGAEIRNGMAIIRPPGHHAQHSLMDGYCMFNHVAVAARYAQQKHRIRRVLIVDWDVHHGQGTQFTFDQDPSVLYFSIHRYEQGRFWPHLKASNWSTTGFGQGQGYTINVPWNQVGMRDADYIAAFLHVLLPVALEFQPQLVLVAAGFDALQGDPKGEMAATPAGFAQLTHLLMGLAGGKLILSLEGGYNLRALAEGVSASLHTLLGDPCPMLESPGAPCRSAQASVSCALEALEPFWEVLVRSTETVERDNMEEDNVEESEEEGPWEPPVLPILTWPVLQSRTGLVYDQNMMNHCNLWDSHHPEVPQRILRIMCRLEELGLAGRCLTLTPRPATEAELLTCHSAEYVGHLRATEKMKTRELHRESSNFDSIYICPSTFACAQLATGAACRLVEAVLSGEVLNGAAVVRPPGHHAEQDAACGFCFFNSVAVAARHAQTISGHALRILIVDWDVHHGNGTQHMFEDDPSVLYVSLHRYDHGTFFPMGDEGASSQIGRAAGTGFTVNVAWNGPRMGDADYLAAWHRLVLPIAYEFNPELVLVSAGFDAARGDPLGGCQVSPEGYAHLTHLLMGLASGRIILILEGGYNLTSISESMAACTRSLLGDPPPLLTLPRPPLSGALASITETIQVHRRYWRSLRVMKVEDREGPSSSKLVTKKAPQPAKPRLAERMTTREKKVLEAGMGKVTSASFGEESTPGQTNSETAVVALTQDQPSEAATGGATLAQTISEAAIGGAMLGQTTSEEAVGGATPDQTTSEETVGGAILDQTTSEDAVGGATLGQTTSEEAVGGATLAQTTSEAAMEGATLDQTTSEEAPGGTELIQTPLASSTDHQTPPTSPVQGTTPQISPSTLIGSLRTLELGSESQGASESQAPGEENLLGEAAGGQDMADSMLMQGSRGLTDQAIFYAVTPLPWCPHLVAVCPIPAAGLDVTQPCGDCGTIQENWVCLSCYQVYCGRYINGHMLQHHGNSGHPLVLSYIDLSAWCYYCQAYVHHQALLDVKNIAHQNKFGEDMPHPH
In words: Inhibition of HDAC6 (unknown origin) expressed in human HEK-Freestyle cells using Boc-Lys(Ac) as substrate by fluorogenic assay. The series is classed as cell-based. In outline:
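HDAC6 was supplied as lysate of HEK cells overexpressing the enzyme. Activity was read with the class I/IIb-specific fluorogenic substrate Boc-Lys-(Ac)-AMC. IC50 is the geometric mean of three experiments.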

Series [8] can be described thus: Intrinsic Clearance in mouse liver microsomes. The conditions noted are these: read-out: CLH. Type of series: ADME, Microsome.
Series [9] is described as follows: Metabolic stability of the compound in C57BL/6 mouse plasma at 5 uM measured for 60 mins by LC-MS/MS analysis. The series is classed as ADME, cell-free. The conditions noted are these: 1 h.
A short description of series [10]: Unbound fraction in mouse blood by equilibrium dialysis method. Type of series: ADME, tissue-based. In a few lines:
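Compound added to mouse blood; unbound fraction determined by equilibrium dialysis.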
In general terms: In equilibrium dialysis free small molecules cross a membrane that holds back macromolecules.

The nature of series [11]: Plasma clearance in C57BL/6J mouse at 3.3 mg/kg, iv by LC-MS/MS analysis. The series is classed as ADME, organism-based. In a few lines:
as §1

Series [12] has as its target Muscarinic acetylcholine receptor M2 (Homo sapiens, UniProt P08172). The series is described as follows: Displacement of [3H]AF-DX384 from human recombinant M2 receptor incubated for 1 hr by radiometric scintillation counting analysis.
The nature of series [13]: Tmax in C57BL/6J mouse brain at 11.5 mg/kg, po administered via gavage by LC-MS/MS analysis. Type of series: ADME, organism-based.
A short description of series [14]: Toxicity in CBAxC57BL/6J mouse assessed as effect on shivering at 10 to 100 mg/kg, po bid for 14.5 days. The series is classed as organism-based. The conditions noted are these: in vivo, 348 h, dose 10-100 mg/kg, time 14.5 day. In a few lines:
as §2

The next series deals with Histone deacetylase 4 (Homo sapiens, UniProt P56524). In words: Inhibition of Class 2A HDAC4 in human Jurkat E6.1 cells using Boc-Lys-(TFA)-AMC as substrate by fluorogenic assay. Type of series: cell-based. In outline: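 Whole-cell assay in Jurkat E6.1 cells with artificial fluorogenic substrates: Boc-Lys-(TFA)-AMC for class IIa/HDAC8 activity, which in this line is mostly HDAC4, and Boc-Lys-(Ac)-AMC for class I/IIb activity. IC50 given as the geometric mean of three experiments.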

SMILES strings stand for the structures.

Cytochrome P450 1A2, sequence (P05177 whole entry): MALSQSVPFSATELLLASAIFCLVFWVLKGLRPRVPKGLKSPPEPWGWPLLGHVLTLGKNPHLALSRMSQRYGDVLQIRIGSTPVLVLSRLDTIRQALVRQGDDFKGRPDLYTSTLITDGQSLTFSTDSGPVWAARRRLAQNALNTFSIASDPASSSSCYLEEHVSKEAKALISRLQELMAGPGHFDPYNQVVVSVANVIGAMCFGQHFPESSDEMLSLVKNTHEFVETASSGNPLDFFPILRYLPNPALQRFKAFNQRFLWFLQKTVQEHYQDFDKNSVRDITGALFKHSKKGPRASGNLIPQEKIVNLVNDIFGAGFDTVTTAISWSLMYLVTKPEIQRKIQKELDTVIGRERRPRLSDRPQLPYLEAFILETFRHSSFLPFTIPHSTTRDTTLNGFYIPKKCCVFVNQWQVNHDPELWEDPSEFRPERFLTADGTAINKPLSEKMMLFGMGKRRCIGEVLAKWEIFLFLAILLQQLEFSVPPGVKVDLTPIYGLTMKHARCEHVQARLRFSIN
Muscarinic acetylcholine receptor M2, sequence (P08172 whole entry): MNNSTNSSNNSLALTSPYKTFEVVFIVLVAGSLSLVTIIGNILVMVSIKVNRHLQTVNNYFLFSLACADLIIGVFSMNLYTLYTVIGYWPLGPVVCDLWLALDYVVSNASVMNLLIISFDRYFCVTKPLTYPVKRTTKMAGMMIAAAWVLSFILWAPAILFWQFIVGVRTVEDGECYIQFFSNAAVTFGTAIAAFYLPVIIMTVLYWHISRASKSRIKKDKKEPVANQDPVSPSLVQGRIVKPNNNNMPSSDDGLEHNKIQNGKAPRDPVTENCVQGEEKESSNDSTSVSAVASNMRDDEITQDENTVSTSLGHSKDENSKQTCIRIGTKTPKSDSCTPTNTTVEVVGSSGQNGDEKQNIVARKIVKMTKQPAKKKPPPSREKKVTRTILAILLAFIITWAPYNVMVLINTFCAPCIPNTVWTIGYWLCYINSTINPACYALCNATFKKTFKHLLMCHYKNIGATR
Histone deacetylase 4, sequence (P56524 whole entry): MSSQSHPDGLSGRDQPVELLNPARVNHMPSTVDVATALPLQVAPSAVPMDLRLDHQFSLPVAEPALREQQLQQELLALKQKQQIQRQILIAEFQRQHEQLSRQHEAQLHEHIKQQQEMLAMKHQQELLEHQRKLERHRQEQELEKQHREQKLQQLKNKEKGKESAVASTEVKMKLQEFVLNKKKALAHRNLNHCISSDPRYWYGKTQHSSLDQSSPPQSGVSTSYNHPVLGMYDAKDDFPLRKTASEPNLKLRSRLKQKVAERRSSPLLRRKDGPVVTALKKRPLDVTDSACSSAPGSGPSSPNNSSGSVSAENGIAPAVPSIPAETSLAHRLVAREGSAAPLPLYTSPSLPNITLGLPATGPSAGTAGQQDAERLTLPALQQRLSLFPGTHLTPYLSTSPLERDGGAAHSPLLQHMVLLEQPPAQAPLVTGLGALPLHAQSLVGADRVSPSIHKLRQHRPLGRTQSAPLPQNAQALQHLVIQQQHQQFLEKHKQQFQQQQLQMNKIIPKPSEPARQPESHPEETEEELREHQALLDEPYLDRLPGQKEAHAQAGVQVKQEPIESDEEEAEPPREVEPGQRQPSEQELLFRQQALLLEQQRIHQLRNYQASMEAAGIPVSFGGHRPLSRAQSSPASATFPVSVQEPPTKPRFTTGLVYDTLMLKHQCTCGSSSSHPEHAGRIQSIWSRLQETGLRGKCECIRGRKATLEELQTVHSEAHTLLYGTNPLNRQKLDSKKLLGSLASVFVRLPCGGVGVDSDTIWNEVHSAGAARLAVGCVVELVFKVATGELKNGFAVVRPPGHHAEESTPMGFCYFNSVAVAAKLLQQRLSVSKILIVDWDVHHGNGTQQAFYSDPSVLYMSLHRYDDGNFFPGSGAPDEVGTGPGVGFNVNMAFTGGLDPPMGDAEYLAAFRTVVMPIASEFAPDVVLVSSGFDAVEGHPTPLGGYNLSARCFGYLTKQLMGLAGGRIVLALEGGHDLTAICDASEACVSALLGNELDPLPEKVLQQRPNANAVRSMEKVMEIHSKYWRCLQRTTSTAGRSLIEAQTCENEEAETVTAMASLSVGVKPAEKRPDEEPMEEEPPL

Usually Vd stands for a proportionality between amount in the body and measured concentration, not a real space. One may read the IC50 as the concentration needed to halve the response being measured. A low value points to higher potency. In general, fraction unbound refers to free concentration divided by total concentration. As a reminder, the clearance is the rate of elimination divided by the concentration. Low values mean inefficient removal, high ones efficient removal. The term Kd denotes the concentration at which binding is half-saturated. As a reminder, the Tmax is the time at which the peak concentration occurs. In the case of `C[C@H](CN1CCC[C@@H]1C)NC(=O)c1ccc(-c2noc(C(F)(F)F)n2)cc1`, the Activity result in series [1] is on record as “Toxic”; in series [2], “Toxic”; in series [5], “Non-Toxic”; in series [14] it was “Non-Toxic”. The Stabilty result in series [3], in [6] and in [9] was “Stable” each time. In [4], this compound had a volume of distribution (Vd) of 3.8 L/kg. Also, the half-inhibitory concentration (IC50) against Cytochrome P450 1A2 is over 50 µM; in series [7], 22 µM; at Histone deacetylase 4, 0.04 µM. In [8], the CLint scaled turned out to be 5.16 L/h/kg. The compound also returned a free fraction (fraction unbound) in series [10] of 0.73. The compound further gave a clearance in series [11] of 4.2 L/h/kg. The dissociation constant Kd in [12] was over 5 µM. Also, the Tmax in series [13] turned out to be 30 min.
